In ChEMBL document CHEMBL1137753, “Insecticidal heterolignans--tubuline polymerization inhibitors with activity against chewing pests” (Bioorg Med Chem, 2009):
Activity calls are given as the source filed them. Unless noted, the rule behind the calls is not given here.

Key:
Format in all cases: functional, organism-based
Phaedon cochleariae [1] = experiment: Insecticidal activity against Phaedon cochleariae larvae in disk of Chinese cabbage leaf at 500 g/ha treated as spray
How it was run: (§1)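 This was sprayed on Chinese cabbage leaf disks. Once dry, disks were infested with mustard beetle larvae and mortality was scored after a set time. "+" denotes ≥80% larvae killed; n.a. denotes none killed.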

Spodoptera frugiperda [2] = experiment: Insecticidal activity against Spodoptera frugiperda larvae in disk of maize leaf at 100 g/ha treated as spray
How it was run: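 The same acetone/DMF/emulsifier formulation, diluted in emulsifier-containing water, was sprayed onto maize leaf disks. Dried disks were infested with fall armyworm larvae and mortality was assessed after a set time. "+" denotes ≥80% larvae killed; n.a. denotes no larvae killed.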

Spodoptera frugiperda [3] = experiment: Insecticidal activity against Spodoptera frugiperda larvae in disk of maize leaf treated as spray
Phaedon cochleariae [4] = experiment: Insecticidal activity against Phaedon cochleariae larvae in disk of Chinese cabbage leaf at 100 g/ha treated as spray; how it was run: as §1
Phaedon cochleariae [5] = experiment: Insecticidal activity against Phaedon cochleariae larvae in disk of Chinese cabbage leaf treated as spray

With COc1cc(OC)cc(C2C3=C(COC3=O)Nc3cc4c(cc32)OCCCO4)c1 (stereo not drawn) the Activity (Phaedon cochleariae [1]) was “Active” and the Activity (Spodoptera frugiperda [2]) was “Active”.
In the case of COc1cc(C2C3=C(COC3=O)Nc3cc4c(cc32)OCO4)cc(O)c1OC (stereo not drawn), the Activity (Spodoptera frugiperda [3]) is reported as “inactive” and the Activity (Phaedon cochleariae [4]) is reported as “Active”.
O=C1OCC2=C1C(c1cccc(Cl)c1)c1cc3c(cc1N2)OCO3 (stereo not drawn) was tested, and the Activity (Phaedon cochleariae [1]) was “Active” and the Activity (Spodoptera frugiperda [2]) was “Active”.
For CCOc1cccc(C2C3=C(COC3=O)Nc3cc4c(cc32)OCO4)c1 (stereo not drawn), the Activity (Phaedon cochleariae [4]) was “Active” and the Activity (Spodoptera frugiperda [2]) was “Active”.
COc1cc(OC)cc(C2C3=C(CCC3=O)Nc3cc4c(cc32)OCO4)c1 (stereo not drawn) was tested, and the Activity (Phaedon cochleariae [1]) was “Active” and the Activity (Spodoptera frugiperda [2]) was “Active”.
Cc1cccc(C2C3=C(COC3=O)Nc3cc4c(cc32)OCO4)c1 (stereo not drawn) was tested, and the Activity (Phaedon cochleariae [5]) was “inactive” and the Activity (Spodoptera frugiperda [2]) was “Active”.
In the case of COc1cc(OC)cc(C2C3=C(COC3=O)Nc3cc(OC4CC4)ccc32)c1 (stereo not drawn), the Activity (Phaedon cochleariae [1]) is reported as “Active” and the Activity (Spodoptera frugiperda [2]) is reported as “Active”.
O=C1OCC2=C1C(c1cc(F)cc(F)c1)c1cc3c(cc1N2)OCO3 (stereo not drawn) was tested, and the Activity (Phaedon cochleariae [4]) was “Active”.
Cc1cc(C)cc(C2C3=C(COC3=O)Nc3cc4c(cc32)OCO4)c1 (stereo not drawn) was tested, and the Activity (Phaedon cochleariae [4]) was “Active”.
For COc1cc(OC)cc(C2C3=C(COC3=O)Nc3cc4c(cc32)OCCO4)c1 (stereo not drawn), the Activity (Phaedon cochleariae [1]) was “Active” and the Activity (Spodoptera frugiperda [2]) was “Active”.
In the case of O=C1OCC2=C1C(c1cccc(Br)c1)c1cc3c(cc1N2)OCO3 (stereo not drawn), the Activity (Phaedon cochleariae [4]) is reported as “Active”.
N#CCOc1cccc(C2C3=C(COC3=O)Nc3cc4c(cc32)OCO4)c1 (stereo not drawn) was tested, and the Activity (Phaedon cochleariae [1]) was “Active” and the Activity (Spodoptera frugiperda [2]) was “Active”.
In the case of O=C1OCC2=C1C(c1cccc(F)c1)c1cc3c(cc1N2)OCO3 (stereo not drawn), the Activity (Phaedon cochleariae [4]) is reported as “Active”.
For COc1cc(C2C3=C(COC3=O)Nc3cc4c(cc32)OCO4)cc(Br)c1OC (stereo not drawn), the Activity (Spodoptera frugiperda [3]) was “inactive” and the Activity (Phaedon cochleariae [4]) was “Active”.
In the case of O=C1NCC2=C1C(c1cccc(Cl)c1)c1cc3c(cc1N2)OCO3 (stereo not drawn), the Activity (Phaedon cochleariae [1]) is reported as “Active” and the Activity (Spodoptera frugiperda [2]) is reported as “Active”.
O=C1OCC2=C1C(c1cccc(C(F)(F)F)c1)c1cc3c(cc1N2)OCO3 (stereo not drawn) was tested, and the Activity (Phaedon cochleariae [4]) was “Active” and the Activity (Spodoptera frugiperda [2]) was “Active”.
In the case of COc1cccc(C2C3=C(O)OCC3=Nc3cc4c(cc32)OCO4)c1 (stereo not drawn), the Activity (Phaedon cochleariae [5]) is reported as “inactive” and the Activity (Spodoptera frugiperda [2]) is reported as “Active”.
For O=C1OCC2=C1C(c1cncc(Br)c1)c1cc3c(cc1N2)OCO3 (stereo not drawn), the Activity (Phaedon cochleariae [5]) was “inactive” and the Activity (Spodoptera frugiperda [2]) was “Active”.
In the case of COc1cc(OC)cc(C2C3=C(COC3=O)N(C)c3cc(OC)ccc32)c1 (stereo not drawn), the Activity (Phaedon cochleariae [5]) is reported as “inactive” and the Activity (Spodoptera frugiperda [2]) is reported as “Active”.
COc1cc(C2C3=C(COC3=O)Nc3cc4c(cc32)OC(F)(F)O4)cc(OC)c1OC (stereo not drawn) was tested, and the Activity (Spodoptera frugiperda [3]) was “inactive” and the Activity (Phaedon cochleariae [4]) was “Active”.
For COc1cc(OC)cc(C2C3=C(COC3=O)Nc3cc(SC)ccc32)c1 (stereo not drawn), the Activity (Phaedon cochleariae [1]) was “Active” and the Activity (Spodoptera frugiperda [2]) was “Active”.
In the case of O=C1OCC2=C1C(c1cccc(OC(F)(F)C(F)F)c1)c1cc3c(cc1N2)OCO3 (stereo not drawn), the Activity (Phaedon cochleariae [4]) is reported as “Active” and the Activity (Spodoptera frugiperda [2]) is reported as “Active”.
In the case of CC1CC2=C(C(=O)O1)C(c1cccc(Cl)c1)c1cc3c(cc1N2)OCO3 (stereo not drawn), the Activity (Phaedon cochleariae [4]) is reported as “Active” and the Activity (Spodoptera frugiperda [2]) is reported as “Active”.
For O=C1OCC2=C1C(c1cccc(OC(F)(F)F)c1)c1cc3c(cc1N2)OCO3 (stereo not drawn), the Activity (Phaedon cochleariae [4]) was “Active”.
CCOc1cc2c(cc1C)C(c1cc(OC)cc(OC)c1)C1=C(COC1=O)N2 (stereo not drawn) was tested, and the Activity (Spodoptera frugiperda [3]) was “inactive” and the Activity (Phaedon cochleariae [4]) was “Active”.
With COc1cc(OC)cc(C2C3=C(COC3=O)Nc3c2ccc(C)c3C)c1 (stereo not drawn) the Activity (Phaedon cochleariae [4]) was “Active” and the Activity (Spodoptera frugiperda [2]) was “Active”.
In the case of O=C1OCC2=C1C(c1cc(Br)cc(Br)c1)c1cc3c(cc1N2)OCO3 (stereo not drawn), the Activity (Phaedon cochleariae [5]) is reported as “inactive” and the Activity (Spodoptera frugiperda [2]) is reported as “Active”.
O=C1OCC2=C1C(c1cc(Cl)cc(Cl)c1)c1cc3c(cc1N2)OCO3 (stereo not drawn) was tested, and the Activity (Phaedon cochleariae [4]) was “Active”.
For COc1cc(C2C3=C(COC3=O)Nc3cc4c(cc32)OCO4)cc(SC)c1OC (stereo not drawn), the Activity (Spodoptera frugiperda [3]) was “inactive” and the Activity (Phaedon cochleariae [4]) was “Active”.
For COc1cc(C2C3=C(COC3=O)Cc3cc4c(cc32)OCO4)cc(OC)c1OC (stereo not drawn), the Activity (Spodoptera frugiperda [3]) was “inactive” and the Activity (Phaedon cochleariae [4]) was “Active”.
With COc1cc(C2C3=C(COC3=O)Nc3cc4c(cc32)OCO4)ccc1F (stereo not drawn) the Activity (Phaedon cochleariae [1]) was “Active” and the Activity (Spodoptera frugiperda [2]) was “Active”.
With O=C1OCC2=C1C(c1ccc(F)c(Cl)c1)c1cc3c(cc1N2)OCO3 (stereo not drawn) the Activity (Phaedon cochleariae [5]) was “inactive” and the Activity (Spodoptera frugiperda [2]) was “Active”.
